This passage reports IC50 and Activity results from ChEMBL document CHEMBL1221398, “Chemical constituents of the deep reef caribbean sponges Plakortis angulospiculatus and Plakortis halichondrioides and their anti-inflammatory activities” (J Nat Prod, 2010).

SMILES strings stand for the structures. pIC50: −log10 of the molar value. Activity calls are given as the source filed them. The calls are words filed in the database; no cut-off is given here.

System in the first series: not listed separately
Put plainly: Inhibition of NF-kappaB-mediaated transcription in human SW1353 cells by reporter gene assay. Type of series: cell-based. The conditions noted are these: Homo sapiens, SW1353; read-out: IC50. In outline:
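Luciferase reporter gene assay for NF-κB-mediated transcription in SW 1353 cells, with parthenolide as positive control. A luciferase construct carrying SP-1 binding sites served as a control for nonspecific transcription inhibition.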
On the technique in general: A reporter such as luciferase makes a cellular process visible.
For `C=C1C(=O)O[C@@H]2C3O[C@]3(C)CC/C=C(\C)CC[C@@H]12` (some centres undefined), the pIC50 – broadly, the negative decadic logarithm of the IC50, by convention in mol/L – is 5.48.
For `CCC1=C[C@@H](C)[C@@H]2C(C)=C[C@](C)(/C=C(C)/C=C/c3ccccc3)[C@](C)(C(=O)O)[C@@H]12` [ZYGGOMPHIC ACID B], the pIC50 is 4.59.
Turning to `CCC(O)/C(C)=C/C(C)C(O)/C(C)=C/C(C)=C/C(C)/C=C/c1ccccc1` (centres undefined), the pIC50 was 4.59.
The same measure, in the same setting: in the case of `CCC1=C[C@@](/C=C/c2ccccc2)(CC)[C@](C)(C(=O)O)[C@H]2C(CC)=C[C@@H](C)[C@H]12` [SPICULOIC ACID B] it was 4.57.
The same measure, in the same setting: in the case of `CC1=C[C@](C)(/C=C(C)/C=C/c2ccccc2)[C@](C)(C(=O)O)[C@H]2C(C)=C[C@@H](C)[C@H]12` [27-NOR-ZYGGOMPHIC ACID B] it was 5.64; in that of `CC1=C[C@](C)(/C=C/C=C/c2ccccc2)[C@](C)(C(=O)O)[C@H]2C(C)=C[C@@H](C)[C@H]12` [22,27-DINOR-ZYGGOMPHIC ACID B], 4.55; in that of `CCC1=C[C@@H](C)[C@@H]2C(C)=C[C@@](/C=C/c3ccccc3)(CC)[C@](C)(C(=O)O)[C@@H]12` [24-NOR-SPICULOIC ACID B], 6.33.

The series is the same for the next values; noted with them: sw1353.
In the case of `CCC1=C[C@@H](C)[C@@H]2C(C)=C[C@](C)(/C=C/C=C/c3ccccc3)[C@](C)(C(=O)O)[C@@H]12` [22-NOR-ZYGGOMPHIC ACID B], the IC50 result is given as “Not Active”.

System in a further series: not listed separately
Briefly: Inhibition of LPS-induced NOS activity in mouse RAW264.7 cells. Type of series: cell-based.
Conditions: not given
In outline: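 Mouse RAW 264.7 macrophages were stimulated with LPS. iNOS activity was read as the decrease in nitrite production relative to untreated vehicle controls, with L-NMMA as positive control. Compounds were tested up to 25 µg/mL.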
Regarding `CCC1=C[C@@](/C=C/c2ccccc2)(CC)[C@](C)(C(=O)O)[C@H]2C(CC)=C[C@@H](C)[C@H]12` [SPICULOIC ACID B], the IC50 result is reported as “Not Active”.

Staying with this series, now noted: read-out: IC50.
With `CCC1=C[C@@H](C)[C@@H]2C(C)=C[C@](C)(/C=C(C)/C=C/c3ccccc3)[C@](C)(C(=O)O)[C@@H]12` [ZYGGOMPHIC ACID B], the pIC50 is less than 4.19.
On to `CCC(O)/C(C)=C/C(C)C(O)/C(C)=C/C(C)=C/C(C)/C=C/c1ccccc1` (centres undefined), for which the pIC50 was 4.19.
For `CNC(=N)NCCC[C@H](N)C(=O)O` [TILARGININE], the pIC50 was less than 4.00.
In the case of `CC1=C[C@](C)(/C=C(C)/C=C/c2ccccc2)[C@](C)(C(=O)O)[C@H]2C(C)=C[C@@H](C)[C@H]12` [27-NOR-ZYGGOMPHIC ACID B], the pIC50 is 4.73.
For the compound `CC1=C[C@](C)(/C=C/C=C/c2ccccc2)[C@](C)(C(=O)O)[C@H]2C(C)=C[C@@H](C)[C@H]12` [22,27-DINOR-ZYGGOMPHIC ACID B], the pIC50 was 4.52.
On to `CCC1=C[C@@H](C)[C@@H]2C(C)=C[C@@](/C=C/c3ccccc3)(CC)[C@](C)(C(=O)O)[C@@H]12` [24-NOR-SPICULOIC ACID B], for which the pIC50 was 4.26.
For `CCC1=C[C@@H](C)[C@@H]2C(C)=C[C@](C)(/C=C/C=C/c3ccccc3)[C@](C)(C(=O)O)[C@@H]12` [22-NOR-ZYGGOMPHIC ACID B], the pIC50 is 4.70.

Another series relates to HL-60. Put plainly: Cytotoxicity against human HL60 cells up to 25 ug/mL.
Conditions: not given
Regarding `C=C1C(=O)O[C@@H]2C3O[C@]3(C)CC/C=C(\C)CC[C@@H]12` (some centres undefined), the Activity entry is listed as “Non-toxic”.
Consider `CC(=O)/C=C(/C)C(=O)/C(C)=C/C(C)=C/C(C)/C=C/c1ccccc1` (centres undefined), for which the Activity entry is “Non-toxic”.
On the same count and under the same terms, in the case of `CCC1=C[C@@H](C)[C@@H]2C(C)=C[C@](C)(/C=C(C)/C=C/c3ccccc3)[C@](C)(C(=O)O)[C@@H]12` [ZYGGOMPHIC ACID B] it was “Non-toxic”; in that of `CCC(O)/C(C)=C/C(C)C(O)/C(C)=C/C(C)=C/C(C)/C=C/c1ccccc1` (centres undefined), “Non-toxic”.
Take `CCC1=C[C@@](/C=C/c2ccccc2)(CC)[C@](C)(C(=O)O)[C@H]2C(CC)=C[C@@H](C)[C@H]12` [SPICULOIC ACID B]: the Activity result is “Non-toxic”.
Regarding `CNC(=N)NCCC[C@H](N)C(=O)O` [TILARGININE], the Activity result is “Non-toxic”.
Consider `CC1=C[C@](C)(/C=C(C)/C=C/c2ccccc2)[C@](C)(C(=O)O)[C@H]2C(C)=C[C@@H](C)[C@H]12` [27-NOR-ZYGGOMPHIC ACID B], for which the Activity result is given as “Non-toxic”.
For the compound `CC1=C[C@](C)(/C=C/C=C/c2ccccc2)[C@](C)(C(=O)O)[C@H]2C(C)=C[C@@H](C)[C@H]12` [22,27-DINOR-ZYGGOMPHIC ACID B], the Activity result is recorded as “Non-toxic”.
With `CC(=O)C/C(C)=C/C(C)/C=C/c1ccccc1` (centres undefined), the Activity result is recorded as “Non-toxic”.
As to `CCC1=C[C@@H](C)[C@@H]2C(C)=C[C@@](/C=C/c3ccccc3)(CC)[C@](C)(C(=O)O)[C@@H]12` [24-NOR-SPICULOIC ACID B], the Activity entry is “Non-toxic”.
In the case of `CCC1=C[C@@H](C)[C@@H]2C(C)=C[C@](C)(/C=C/C=C/c3ccccc3)[C@](C)(C(=O)O)[C@@H]12` [22-NOR-ZYGGOMPHIC ACID B], the Activity entry is “Non-toxic”.

Another series deals with RAW264.7. Briefly: Cytotoxicity against mouse RAW264.7 cells up to 25 ug/mL.
Conditions: not given
As for `C=C1C(=O)O[C@@H]2C3O[C@]3(C)CC/C=C(\C)CC[C@@H]12` (some centres undefined), the Activity entry is listed as “Non-toxic”.
Regarding `CC(=O)/C=C(/C)C(=O)/C(C)=C/C(C)=C/C(C)/C=C/c1ccccc1` (centres undefined), the Activity entry was “Non-toxic”.
On to `CCC1=C[C@@H](C)[C@@H]2C(C)=C[C@](C)(/C=C(C)/C=C/c3ccccc3)[C@](C)(C(=O)O)[C@@H]12` [ZYGGOMPHIC ACID B], for which the Activity entry is reported as “Non-toxic”.
With `CCC(O)/C(C)=C/C(C)C(O)/C(C)=C/C(C)=C/C(C)/C=C/c1ccccc1` (centres undefined), the Activity result is reported as “Non-toxic”.
With `CCC1=C[C@@](/C=C/c2ccccc2)(CC)[C@](C)(C(=O)O)[C@H]2C(CC)=C[C@@H](C)[C@H]12` [SPICULOIC ACID B], the Activity result was “Non-toxic”.
For the compound `CNC(=N)NCCC[C@H](N)C(=O)O` [TILARGININE], the Activity entry was “Non-toxic”.
As to `CC1=C[C@](C)(/C=C(C)/C=C/c2ccccc2)[C@](C)(C(=O)O)[C@H]2C(C)=C[C@@H](C)[C@H]12` [27-NOR-ZYGGOMPHIC ACID B], the Activity result is listed as “Non-toxic”.
Same read-out and setting: then `CC1=C[C@](C)(/C=C/C=C/c2ccccc2)[C@](C)(C(=O)O)[C@H]2C(C)=C[C@@H](C)[C@H]12` [22,27-DINOR-ZYGGOMPHIC ACID B], with “Non-toxic”; and `CC(=O)C/C(C)=C/C(C)/C=C/c1ccccc1` (centres undefined), with “Non-toxic”.
On to `CCC1=C[C@@H](C)[C@@H]2C(C)=C[C@@](/C=C/c3ccccc3)(CC)[C@](C)(C(=O)O)[C@@H]12` [24-NOR-SPICULOIC ACID B], for which the Activity result is “Non-toxic”.
The same measure, in the same setting: in the case of `CCC1=C[C@@H](C)[C@@H]2C(C)=C[C@](C)(/C=C/C=C/c3ccccc3)[C@](C)(C(=O)O)[C@@H]12` [22-NOR-ZYGGOMPHIC ACID B] it was “Non-toxic”.

In the next series the test system is HL-60. Briefly: Antioxidant activity against PMA-treated human HL60 cells assessed as inhibition of ROS generation.
Conditions: not given
In the case of `C=C1C(=O)O[C@@H]2C3O[C@]3(C)CC/C=C(\C)CC[C@@H]12` (some centres undefined), the outcome was inactive.
In the case of `CC(=O)/C=C(/C)C(=O)/C(C)=C/C(C)=C/C(C)/C=C/c1ccccc1` (centres undefined), the result was inactive.
Consider `CCC1=C[C@@H](C)[C@@H]2C(C)=C[C@](C)(/C=C(C)/C=C/c3ccccc3)[C@](C)(C(=O)O)[C@@H]12` [ZYGGOMPHIC ACID B], for which the outcome was inactive.
On to `CCC(O)/C(C)=C/C(C)C(O)/C(C)=C/C(C)=C/C(C)/C=C/c1ccccc1` (centres undefined), for which the outcome was inactive.
Regarding `CCC1=C[C@@](/C=C/c2ccccc2)(CC)[C@](C)(C(=O)O)[C@H]2C(CC)=C[C@@H](C)[C@H]12` [SPICULOIC ACID B], the outcome was inactive.
Consider `CNC(=N)NCCC[C@H](N)C(=O)O` [TILARGININE], for which the outcome was inactive.
Still for that read-out and setting: then `CC1=C[C@](C)(/C=C(C)/C=C/c2ccccc2)[C@](C)(C(=O)O)[C@H]2C(C)=C[C@@H](C)[C@H]12` [27-NOR-ZYGGOMPHIC ACID B], with “inactive”; and `CC1=C[C@](C)(/C=C/C=C/c2ccccc2)[C@](C)(C(=O)O)[C@H]2C(C)=C[C@@H](C)[C@H]12` [22,27-DINOR-ZYGGOMPHIC ACID B], with “inactive”.
Consider `CC(=O)C/C(C)=C/C(C)/C=C/c1ccccc1` (centres undefined), for which the outcome was inactive.
With `CCC1=C[C@@H](C)[C@@H]2C(C)=C[C@@](/C=C/c3ccccc3)(CC)[C@](C)(C(=O)O)[C@@H]12` [24-NOR-SPICULOIC ACID B], the outcome was inactive.
Take `CCC1=C[C@@H](C)[C@@H]2C(C)=C[C@](C)(/C=C/C=C/c3ccccc3)[C@](C)(C(=O)O)[C@@H]12` [22-NOR-ZYGGOMPHIC ACID B]: the result was inactive.
